Screening results (PubChem)
HCV NS3 hel inh – blocks Hepatitis C virus NS3 helicase unwinding | NS3 helicase DNA unwinding, Cy5 molecular beacon fluorescence | inhibition, % at 10.9 µM | actives 0.56% (n = 290,000) | AID 1800;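 active means inhibition above the mean of all tested compounds plus 3 SD, set per campaign, cut at about 35% in these data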
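test system = hepatitis C virus NS3 helicase domain fragment enzyme | reagent = annealed dual-labelled DNA beacon duplex, ATP-started | times = 1 h at 25 °C | detection = Cy5 fluorescence, 0 and 60 min reads | read-out basis = percent inhibition from t60/t0 fluorescence ratio | control set = DMSO and thioflavine S | replication = one well per compound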
NR3A LBD binder – modulates the human NR3A ligand-binding domain; NR3A LBD differential scanning fluorimetry, Tm shift; 0% = protein alone, 100% = glycine-bound protein; Tm shift relative to glycine control, % at 25 µM; actives 2.5% (n = 340,000);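 active means melting temperature shift of at least 10% of the positive control shift, at one fixed dose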
ZTA DNA inh – counter-screen for EBNA-1 inhibitors: inhibitors of Epstein-Barr virus ZTA | P03206 | ZTA-DNA binding, fluorescence polarization | inhibition, % at 11 µM | actives 0.15% (n = 320,000); in the data active means inhibition above about 33%
Target sequence (P03206 whole entry, looked up): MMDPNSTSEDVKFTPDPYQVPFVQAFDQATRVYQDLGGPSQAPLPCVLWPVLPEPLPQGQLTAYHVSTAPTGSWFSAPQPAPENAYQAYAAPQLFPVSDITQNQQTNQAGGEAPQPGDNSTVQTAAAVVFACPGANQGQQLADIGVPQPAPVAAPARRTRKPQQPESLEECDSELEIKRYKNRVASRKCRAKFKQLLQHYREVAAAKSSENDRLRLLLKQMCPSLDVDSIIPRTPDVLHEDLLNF
DNA FID counter – displaces DNA intercalator in HCV helicase counter-screen | AID 1845 | inhibition, % at 7.9 µM | DNA fluorescent intercalator displacement, fluorescence | actives 0.17% (n = 290,000); in the data active means inhibition above about 37%;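 further: higher means more ethidium bromide displaced from hairpin DNA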
FGF22 binding – binders of recombinant human FGF22 by thermal shift. Q9HCT0. SYPRO orange fluorescence; percent of sucrose octasulfate shift, DMSO zero. activity (Tm shift, normalised), % at 9.99 µM. actives 1.5% (n = 340,000);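 active means mean Tm shift, scaled 0 neutral to 100 positive control, at about 1.3% or above, every replicate too, limit read from the data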
Target sequence (Q9HCT0 whole entry, looked up): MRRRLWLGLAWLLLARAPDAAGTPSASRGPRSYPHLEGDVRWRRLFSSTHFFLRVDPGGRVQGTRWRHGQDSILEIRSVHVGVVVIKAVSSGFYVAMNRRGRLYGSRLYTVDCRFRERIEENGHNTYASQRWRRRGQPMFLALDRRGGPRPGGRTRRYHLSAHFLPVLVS
EBNA-1 inhibitor – blocks EBNA-1 binding to DNA; inhibition, % at 14.8 µM; actives 0.34% (n = 300,000); EBNA-1 DNA binding, fluorescence polarization; in the data active means inhibition above about 28%
Of the large screens only hits and unclear results are named; the others gave an inactive call. Rows were chosen to be rich in hits. Some 3.6% of all compounds tested hit in one or more screens of this group.

CCc1cc2c(=O)n(Cc3ccco3)c(SCC(=O)NCC3CCCO3)nc2s1 (stereo unspecified)	none
O=c1[nH]c(=O)n(Cc2ccco2)c2c1C(C(F)(F)F)(C(F)(F)F)N=C(CCc1ccccc1)N2	none (no result: FGF22 binding)
COc1cc(/C=C(\C#N)c2nc3ccccc3[nH]2)cc(Br)c1OCc1ccc(F)cc1	none (no result: FGF22 binding)
CCOC(=O)Nc1ccc2nc(N3CCCCCC3)sc2c1	NR3A LBD binder 21
CN(Cc1ccccc1)C(=O)c1ccc(NC(=O)Cc2ccc(NC(=O)C3CCN(C(=O)CCc4ccccc4)CC3)cc2)cc1	NR3A LBD binder 13 (no result: HCV NS3 hel inh, ZTA DNA inh, DNA FID counter, EBNA-1 inhibitor)
Cc1cc(Nc2ccc(Cl)cc2)nc(-c2ccccc2O)n1	NR3A LBD binder 35 (no result: ZTA DNA inh, EBNA-1 inhibitor)
O=C(C[C@H]1CC[C@H](NC(=O)Nc2cc(F)ccc2F)[C@H](CO)O1)NCCCN1CCOCC1	none (no result: HCV NS3 hel inh, NR3A LBD binder, ZTA DNA inh, DNA FID counter, EBNA-1 inhibitor)
O=S(=O)(c1ccccc1)N1CCCCN2[C@H](CO)[C@H](c3ccc(C#Cc4cccnc4)cc3)[C@H]2C1	none (no result: HCV NS3 hel inh, NR3A LBD binder, ZTA DNA inh, DNA FID counter, EBNA-1 inhibitor)
CCC(=O)c1c[nH]c(C(=O)NCCCn2ccnc2)c1	NR3A LBD binder 12.2 (no result: FGF22 binding)
CO[C@@H]1CN(C)C(=O)c2ccc(NS(=O)(=O)c3cccc(F)c3)cc2OC[C@@H](C)N(C(=O)Cc2cccnc2)C[C@@H]1C	none (no result: HCV NS3 hel inh, NR3A LBD binder, ZTA DNA inh, DNA FID counter, EBNA-1 inhibitor)
O=C(O)Cc1cn(-c2ccccc2)nc1-c1ccc(Cl)cc1	NR3A LBD binder 12.1 (no result: FGF22 binding)
COCCNC(=S)NCc1ccc2[nH]c3c(c2c1)CCCC3	none
COc1cccc(C2(O)CC(C(F)(F)F)=NN2C(=O)c2ccccn2)c1 (stereo unspecified)	FGF22 binding 43
CCOCCOC(=O)C(C)Oc1ccc(Oc2nc(Cl)ccc2Cl)cc1 (stereo unspecified)	FGF22 binding 43
CCn1ncc(CNC(=O)CCCSc2nc(-c3ccco3)cc(C(F)(F)F)n2)c1C	none (no result: FGF22 binding)
O=C(CCN1CCCCC1)NCC[C@H]1CC[C@@H](NC(=O)C2CC2)[C@H](CO)O1	none (no result: HCV NS3 hel inh, NR3A LBD binder, ZTA DNA inh, DNA FID counter, EBNA-1 inhibitor)
CO[C@@H]1CN(C)C(=O)c2ccc(NC(=O)c3ccc4c(c3)OCO4)cc2OC[C@H](C)N(CCC(F)(F)F)C[C@@H]1C	none (no result: HCV NS3 hel inh, NR3A LBD binder, ZTA DNA inh, DNA FID counter, EBNA-1 inhibitor)
C[C@@H]1CN([C@H](C)CO)S(=O)(=O)c2ccc(C#Cc3ccccn3)cc2O[C@@H]1CN(C)C(=O)C1CC1	none (no result: HCV NS3 hel inh, NR3A LBD binder, ZTA DNA inh, DNA FID counter, EBNA-1 inhibitor)
OCc1cn(-c2ccccc2)nc1-c1ccc(Br)cc1	NR3A LBD binder 33.9
Cc1ccc(/C=C(\C#N)c2nc3ccccc3[nH]2)s1	NR3A LBD binder 19 (no result: FGF22 binding)
COC(=O)C1=C(C)NC(=O)NC1c1ccco1 (stereo unspecified)	FGF22 binding 43
O=C(/C=C/c1ccccc1Cl)N1CCOCC1	none
CC1CCN(CCCNC(=O)CN2C(=O)CSc3ccc(S(=O)(=O)N4CCC(C)CC4)cc32)CC1	DNA FID counter 45.3
CC(C)COc1ccc(-c2nn(-c3ccccc3)cc2CO)cc1	none
C[C@H](CO)N1C[C@H](C)[C@H](CN(C)Cc2ccc3c(c2)OCO3)Oc2ccc(NC(=O)Cc3ccccc3)cc2CC1=O	none (no result: HCV NS3 hel inh, NR3A LBD binder, ZTA DNA inh, DNA FID counter, EBNA-1 inhibitor)
Cc1ccccc1/C=C/C(=O)N1CCOCC1	FGF22 binding 43
Cn1[nH]c(C(F)(F)F)c(C=Nc2ccc(Cl)cc2)c1=O	none
COC(=O)c1sc(NC(=O)/C=C/c2ccc(C)cc2)nc1C	NR3A LBD binder 23 (no result: FGF22 binding)
Cc1ccc(S(=O)(=O)Nc2cc(=O)[nH]c(SCc3ccc(Cl)cc3)n2)cc1	NR3A LBD binder 11
CC1CCCN(S(=O)(=O)c2ccc(C(=O)Nc3nnc(-c4ccccc4Cl)o3)cc2)C1 (stereo unspecified)	none (no result: FGF22 binding)
Cc1ncc([N+](=O)[O-])n1CC(=O)Nc1ccccc1	FGF22 binding 43.0
C=CCN(C(=O)c1csnn1)C(C(=O)NCc1ccc(F)cc1)c1ccccc1F (stereo unspecified)	FGF22 binding 43
CCOC(=O)c1c(C)oc2c1c(CN1CCN(C(=O)OCC)CC1)c(O)c1ccccc12	NR3A LBD binder 10
N#Cc1ccc(C2=NC(C(F)(F)F)(C(F)(F)F)c3c(n(Cc4ccco4)c(=O)[nH]c3=O)N2)cc1	NR3A LBD binder 11.8 (no result: FGF22 binding)
CCc1ccc(NC(=O)CSc2nc3ccccc3c(=O)n2CCCC(=O)NCCCN2CCOCC2)cc1	FGF22 binding 43
Cc1ccc(OC(C)C(=O)Nc2ccc(C)c(S(=O)(=O)Nc3ccc(C)cc3C)c2)cc1 (stereo unspecified)	NR3A LBD binder 11.6 (no result: FGF22 binding)
COc1ccc(CNC(=O)/C=C/c2cc([N+](=O)[O-])ccc2OC(F)F)cc1	none
